Data on three molecules can be found in ChEMBL document CHEMBL4610026, “Design, synthesis and evaluation of protein disulfide isomerase inhibitors with nitric oxide releasing activity” (Bioorg Med Chem Lett, 2020).

The test system of data set [1] is SH-SY5Y. Nature of the data set: Antiproliferative activity against human SH-SY5Y cells assessed as cell growth inhibition at 600 uM by CCK-8 assay relative to control. In kind it is functional. The settings on record: read-out: GI. Background: Tetrazolium assays rely on reduction of a dye to a coloured formazan, in cell work by metabolically active cells.
Data set [2] concerns HeLa. Nature of the data set: Antiproliferative activity against human HeLa cells assessed as cell growth inhibition at 600 uM by CCK-8 assay relative to control. It is filed as functional. The settings on record: read-out: GI.
In data set [3] the target is T1, Protein disulfide-isomerase (Bos taurus) (UniProt P05307).
T1 sequence (whole entry): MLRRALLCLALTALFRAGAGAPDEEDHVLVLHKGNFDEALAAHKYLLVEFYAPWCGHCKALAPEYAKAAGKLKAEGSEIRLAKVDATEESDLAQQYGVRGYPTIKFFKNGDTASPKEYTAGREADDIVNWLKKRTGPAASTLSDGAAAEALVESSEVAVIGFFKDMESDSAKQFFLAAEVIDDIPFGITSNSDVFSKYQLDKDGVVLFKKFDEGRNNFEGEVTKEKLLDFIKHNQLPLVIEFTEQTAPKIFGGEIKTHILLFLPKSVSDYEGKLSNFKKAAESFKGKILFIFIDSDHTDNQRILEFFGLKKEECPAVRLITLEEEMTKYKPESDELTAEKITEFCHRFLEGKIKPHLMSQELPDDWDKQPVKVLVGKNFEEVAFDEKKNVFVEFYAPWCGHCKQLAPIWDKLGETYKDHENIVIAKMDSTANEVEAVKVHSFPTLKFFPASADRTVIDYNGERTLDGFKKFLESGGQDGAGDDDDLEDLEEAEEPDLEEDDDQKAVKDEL
Nature of the data set: Inhibition of bovine liver PDI preincubated for 30 mins followed by insulin addition for 1 hr by insulin-aggregation assay.

Data set [4] deals with SH-SY5Y. The data set can be described thus: Antiproliferative activity against human SH-SY5Y cells assessed as cell growth inhibition by CCK-8 assay. It is filed as functional, cell-based.
In the next data set the test system is HEK-293T. Nature of the data set: Cytotoxicity against human HEK293T cells assessed as cell growth inhibition. In kind it is cell-based.
In data set [5] the test system is HeLa. The data set can be described thus: Antiproliferative activity against human HeLa cells assessed as cell growth inhibition by CCK-8 assay. It is filed as functional, cell-based.
The species named for data set [6] is Homo sapiens. The data set can be described thus: Nitrosylation activity at recombinant PDI (unknown origin) assessed as generation of S-nitrosylated PDI at 600 uM measured after 30 mins in presence of dithiothreitol by biotin switch assay based Western blot analysis. An outline of the steps:
(§1)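 Biotin-switch detection of S-nitrosylated PDI: 400 ng purified recombinant PDI exposed to NO donor (1, 50, 300 or 600 μM) for 30 min, or left untreated.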

Data set [7] is filed under the species Homo sapiens. Nature of the data set: Nitrosylation activity at recombinant PDI (unknown origin) assessed as generation of S-nitrosylated PDI at 600 uM measured after 30 mins by biotin-switch assay based Western blot analysis. The gist of the method:
as §1

Data set [8] addresses T1, Protein disulfide-isomerase (Bos taurus). The data set can be described thus: Inhibition of bovine liver PDI at 50 uM preincubated for 30 mins followed by insulin addition for 1 hr by insulin-aggregation assay relative to control.
For data set [9], the species on record is Homo sapiens. The data set can be described thus: Nitrosylation activity at recombinant PDI (unknown origin) assessed as generation of S-nitrosylated PDI at 50 uM measured after 30 mins by biotin switch assay based Western blot analysis. The gist of the method: as §1
A general note: Immunoblotting shows a protein as a band on a membrane.

The species entered for data set [10] is Homo sapiens. Nature of the data set: Nitrosylation activity at recombinant PDI (unknown origin) assessed as generation of s-nitrosylated PDI at 50 uM measured after 30 mins in presence of dithiothreitol by biotin switch assay based Western blot analysis. An outline of the steps:
as §1

In data set [11] the test system is HeLa. The data set can be described thus: Antiproliferative activity against human HeLa cells assessed as cell growth inhibition at 5 uM by CCK-8 assay. In kind it is functional, cell-based.
Data set [12] has as its system SH-SY5Y. The data set can be described thus: Antiproliferative activity against human SH-SY5Y cells assessed as cell growth inhibition at 5 uM by CCK-8 assay. In kind it is functional, cell-based.
Data set [13] concerns the target T1, Protein disulfide-isomerase (Bos taurus). The settings on record: 0.1 to 50 uM.

Activity calls are given as the source filed them. No cut-off for these calls is given here.

Regarding `C#CCOC(=O)C1(C)c2[nH]c3ccccc3c2CCN1C(=O)CN(N=O)c1ccccc1` (stereo not given), the inhibition of growth at 600 µM in the data set with SH-SY5Y [1] and in the data set with HeLa [2] was 40% each time. Also, the inhibition (as a rule, how much of the control response was suppressed) is “Dose-dependent effect” in data set [3] and 50% in data set [8]. The “growth inhibition (GI)” value with SH-SY5Y [4] and with HeLa [5] was “Dose-dependent effect” in each case. Also, the Activity entry in the data set with HEK-293T was “Non-Toxic”. The result in the data set listed under Homo sapiens [6] was inactive. Also, the result in the data set filed under Homo sapiens [7] was Active.

As for `N[C@@H](CCC(=O)N[C@@H](CSN=O)C(=O)NCC(=O)O)C(=O)O` [S-NITROSOGLUTATHIONE], the inhibition of growth at 600 µM in the data set with SH-SY5Y [1] and in the data set on HeLa [2] was 40% in each case. For the same molecule, the “growth inhibition (GI)” value with SH-SY5Y [4] and in the data set with HeLa [5] was “Active” in each case. Further, in the data set filed under Homo sapiens [9], the result was Active. Moreover, in the data set with HEK-293T, the Activity result is recorded as “Non-Toxic”. Further, in the data set filed under Homo sapiens [10], the result was inactive. Besides, the inhibition result in data set [8] was “inactive”.

Turning to `C#CCOC(=O)C1(C)c2[nH]c3ccccc3c2CCN1C(=O)CCl` (stereo not given), the “growth inhibition (GI)” value in the data set on HeLa [11] and with SH-SY5Y [12] was “Active” each time. Besides, the inhibition result in data set [13] is “Active”.
